Results published in ChEMBL document CHEMBL4196014, “Highly convergent synthesis and antiviral activity of (E)-but-2-enyl nucleoside phosphonoamidates” (Eur J Med Chem, 2018).
Calls of active or inactive are those of the source. The calls are words filed in the database; no cut-off is given here.

Tests used:
[1] = system: Human betaherpesvirus 5; experiment: Antiviral activity against Human cytomegalovirus AD169 infected in HEL cells assessed as reduction in viral cytopathic effect; assay type: functional, organism-based; settings: Human betaherpesvirus 5, AD169, HEL
Outline: (§1)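 Confluent cell monolayers were infected with 100 CCID50 of virus (1 CCID50 is the dose infecting 50% of cultures) with test compound at varying concentrations (100, 20, … μM). CPE was scored once it was complete in untreated infected controls.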

[2] = system: Human betaherpesvirus 5; experiment: Antiviral activity against Human cytomegalovirus Davis infected in HEL cells assessed as reduction in viral cytopathic effect; assay type: functional, organism-based; settings: Human betaherpesvirus 5, Davis; outline: as §1
[3] = system: Human alphaherpesvirus 3; experiment: Antiviral activity against Varicella zoster virus Oka infected in HEL cells assessed as reduction in viral plaque formation; assay type: functional, organism-based; settings: Human alphaherpesvirus 3, strain Oka vaccine
Outline: (§2)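 Confluent cultures were inoculated with 20 PFU of virus with compound at varying concentrations (100, 20, … μM). Plaques were counted once plaque formation was complete in untreated infected controls.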

[4] = system: Human alphaherpesvirus 3; experiment: Antiviral activity against thymidine kinase deficient Varicella zoster virus 07/1 infected in HEL cells assessed as reduction in viral plaque formation; assay type: functional, organism-based; settings: Human alphaherpesvirus 3, 07/1, HEL; outline: as §2
[5] = Cytotoxicity against HEL cells assessed as alteration of cell morphology by microscopic method; assay type: cell-based; settings: human
Outline: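 MCC is the lowest compound concentration giving a microscopically visible alteration of cell morphology.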

[6] = system: HEL; experiment: Cytostatic activity against HEL cells after 3 days by Coulter counting method; assay type: cell-based; settings: human, 72 h
Outline: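 HEL cells were seeded at 5 × 10^3 cells/well and grown for 24 h, then given medium with graded compound concentrations. After 3 days at 37 °C, cells were counted with a Coulter counter.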

[7] = Selectivity index, ratio of CC50 for HEL cells to EC50 for Varicella zoster virus Oka infected in HEL cells; assay type: toxicity, cell-based; settings: human, read-out: Ratio CC50/EC50
Outline: (§3)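 SI is CC50 divided by EC50. CC50 comes from the 3-day HEL Coulter-counter growth assay. EC50 comes from the VZV plaque-reduction assay (20 PFU inoculum).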

[8] = Selectivity index, ratio of CC50 for HEL cells to EC50 for thymidine kinase deficient Varicella zoster virus 07/1 infected in HEL cells; assay type: toxicity, cell-based; settings: human, read-out: Ratio CC50/EC50; outline: as §3
[9] = system: Human alphaherpesvirus 1; experiment: Antiviral activity against Human simplex virus 1 KOS infected in HEL cells assessed as reduction in viral cytopathic effect; assay type: functional, organism-based; settings: Human alphaherpesvirus 1, KOS; outline: as §1
[10] = system: Human alphaherpesvirus 1; experiment: Antiviral activity against thymidine kinase deficient acyclovir-resistant Human simplex virus 1 KOS infected in HEL cells assessed as reduction in viral cytopathic effect; assay type: functional, organism-based; settings: Human alphaherpesvirus 1, KOS; outline: as §1
[11] = system: Human alphaherpesvirus 2; experiment: Antiviral activity against Human simplex virus 2 G infected in HEL cells assessed as reduction in viral cytopathic effect; assay type: functional, organism-based; settings: Human alphaherpesvirus 2, strain G; outline: as §1
[12] = system: Vaccinia virus; experiment: Antiviral activity against Vaccinia virus infected in HEL cells assessed as reduction in viral cytopathic effect; assay type: functional, organism-based; settings: Orthopoxvirus vaccinia; outline: as §1
[13] = system: Human coronavirus 229E; experiment: Antiviral activity against Human coronavirus 229E infected in HEL cells assessed as reduction in viral cytopathic effect; assay type: functional, organism-based; outline: as §1
[14] = system: Human respirovirus 3; experiment: Antiviral activity against Human parainfluenza virus 3 infected in African green monkey Vero cells assessed as reduction in viral cytopathic effect; assay type: functional, organism-based; outline: as §1
[15] = system: Mammalian orthoreovirus 1; experiment: Antiviral activity against Reovirus-1 infected in African green monkey Vero cells assessed as reduction in viral cytopathic effect; assay type: functional, organism-based; outline: as §1
[16] = system: Sindbis virus; experiment: Antiviral activity against Sindbis virus infected in African green monkey Vero cells assessed as reduction in viral cytopathic effect; assay type: functional, organism-based; outline: as §1
[17] = system: Coxsackievirus B4; experiment: Antiviral activity against Coxsackievirus B4 infected in African green monkey Vero cells assessed as reduction in viral cytopathic effect; assay type: functional, organism-based; outline: as §1
[18] = system: Vesicular stomatitis virus; experiment: Antiviral activity against Vesicular stomatitis virus infected in human HeLa cells assessed as reduction in viral cytopathic effect; assay type: functional, organism-based; outline: as §1
[19] = system: Coxsackievirus B4; experiment: Antiviral activity against Human coxsackievirus B4 infected in human HeLa cells assessed as reduction in viral cytopathic effect; assay type: functional, organism-based; outline: as §1
[20] = system: Respiratory syncytial virus; experiment: Antiviral activity against Respiratory syncytial virus infected in human HeLa cells assessed as reduction in viral cytopathic effect; assay type: functional, organism-based; outline: as §1
[21] = system: Influenza A virus; experiment: Antiviral activity against Influenza A virus (H1N1) infected in MDCK cells assessed as reduction in viral cytopathic effect; assay type: functional, organism-based
Outline: (§4)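 Nearly confluent MDCK cultures were infected with 100 CCID50 of virus with compound at varying concentrations (100, 20, … μM). CPE was scored when complete in untreated infected controls.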

[22] = system: Influenza A virus H3N2; experiment: Antiviral activity against Influenza A virus H3N2 infected in MDCK cells assessed as reduction in viral cytopathic effect; assay type: functional, organism-based; outline: as §4
[23] = system: Influenza B virus; experiment: Antiviral activity against Influenza B virus infected in MDCK cells assessed as reduction in viral cytopathic effect; assay type: functional, organism-based; outline: as §4
[24] = system: Human immunodeficiency virus 1; experiment: Antiviral activity against Human immunodeficiency virus 1 LAV1 infected in primary human PBM cells after 6 days by reverse transcriptase activity-based assay; assay type: functional, organism-based

SMILES: Cc1cn(C/C=C/C[P@](=O)(N[C@@H](C)C(=O)OCc2ccccc2)Oc2ccccc2)c(=O)[nH]c1=O
- EC50 [1]: 29.9 µM
- EC50 [2]: 44.7 µM
- EC50 [3]: 0.39 µM
- EC50 [4]: 0.33 µM
- MCC [5]: > 100 µM
- CC50 [6]: ≥ 83 µM
- selectivity ratio [7]: ≥ 213
- selectivity ratio [8]: ≥ 252
- EC50 [9]: 9.6 µM
- EC50 [10]: 3.2 µM
- EC50 [11]: 5.3 µM
- EC50 [12]: > 100 µM
- EC50 [13]: 24.6 µM
- Activity [14]: inactive
- Activity [15]: inactive
- Activity [16]: inactive
- Activity [17]: inactive
- Activity [18]: inactive
- Activity [19]: inactive
- Activity [20]: inactive
- Activity [21]: inactive
- Activity [22]: inactive
- Activity [23]: inactive
- Activity [24]: inactive

SMILES: Cc1cn(C/C=C/CP(=O)(N[C@@H](C)C(=O)OC(C)C)Oc2ccccc2)c(=O)[nH]c1=O (stereo partly drawn)
- EC50 [1]: 25.9 µM
- EC50 [2]: 13.5 µM
- EC50 [3]: 4.59 µM
- EC50 [4]: 1.03 µM
- MCC [5]: > 100 µM
- CC50 [6]: > 100 µM
- selectivity ratio [7]: > 22
- selectivity ratio [8]: > 97
- EC50 [9]: > 100 µM
- EC50 [10]: > 100 µM
- EC50 [11]: > 100 µM
- EC50 [12]: > 100 µM
- EC50 [13]: > 100 µM
- Activity [14]: inactive
- Activity [15]: inactive
- Activity [16]: inactive
- Activity [17]: inactive
- Activity [18]: inactive
- Activity [19]: inactive
- Activity [20]: inactive
- Activity [21]: inactive
- Activity [22]: inactive
- Activity [23]: inactive
- Activity [24]: inactive
